Assay results: ChEMBL document CHEMBL1139435, “Beta-oxygenated analogues of the 5-HT2A serotonin receptor agonist 1-(4-bromo-2,5-dimethoxyphenyl)-2-aminopropane” (J Med Chem, 2004)

Assays:
Monkey [1] = assay: Percent reduction of intraocular pressure after 6 hours following topical ocular administration to normal eye conscious cynomolgus monkeys; type: functional, Cercopithecidae
Summary of the method: (§1)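 Conscious cynomolgus monkeys dosed topically in the eye with 300 µg in phosphate-buffered saline, pH 7.4. Vehicle was given to test eyes of five or six further animals. IOP measured at baseline and at 1, 3 and 6 h. Values are % reduction from baseline.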

Monkey [2] = assay: Percent reduction of intraocular pressure after 1 hour following topical ocular administration to normal eye conscious cynomolgus monkeys; type: functional, Cercopithecidae; summary of the method: as §1
[3] = biological target: T1, 5-hydroxytryptamine receptor 2A (Rattus norvegicus, UniProt P14842); assay: Binding affinity for 5-HT2A serotonin receptor
T1 sequence (P14842 whole entry): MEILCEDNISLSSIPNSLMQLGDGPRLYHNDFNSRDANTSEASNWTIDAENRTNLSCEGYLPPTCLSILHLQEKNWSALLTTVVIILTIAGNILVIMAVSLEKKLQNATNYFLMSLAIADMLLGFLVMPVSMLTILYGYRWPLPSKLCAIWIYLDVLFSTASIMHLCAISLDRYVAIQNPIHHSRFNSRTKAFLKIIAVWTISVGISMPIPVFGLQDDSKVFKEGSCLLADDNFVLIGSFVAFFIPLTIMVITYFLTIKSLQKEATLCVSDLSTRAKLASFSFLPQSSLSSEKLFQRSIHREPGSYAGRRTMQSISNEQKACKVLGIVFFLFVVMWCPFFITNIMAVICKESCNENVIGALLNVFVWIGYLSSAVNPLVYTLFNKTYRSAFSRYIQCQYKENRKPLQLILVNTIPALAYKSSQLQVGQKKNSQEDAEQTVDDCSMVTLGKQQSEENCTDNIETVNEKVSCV
Summary of the method: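 Incubated 1 h at 23 °C. Nonspecific binding defined with methiothepin (10 µM final). Ended by vacuum filtration over GF/B filters presoaked in 0.3% polyethyleneimine, washed with ice-cold buffer. Bound counts read by scintillation. IC50 for displacing labelled DOI binding.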

[4] = biological target: 5-hydroxytryptamine receptor 2A (Rattus norvegicus) (UniProt P14842); assay: Efficacy as 5-HT2A receptor-mediated intracellular calcium [Ca2+] mobilization in rat A7r5 cells; type: functional, cell-based
Chain of 5-hydroxytryptamine receptor 2A (Rattus norvegicus) (P14842 whole entry): as above
Summary of the method: (§2)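 Rat A7r5 vascular smooth muscle cells grown in DMEM/10% FBS, seeded at 20 000 cells/well, cultured 2 days. Loaded with calcium dye in HBSS/20 mM HEPES/2.5 mM probenecid pH 7.4 for 1 h at 23 °C. Response is peak minus basal fluorescence, expressed as % of maximal 5-HT response.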

Monkey [5] = assay: Percent reduction of intraocular pressure after 3 hours following topical ocular administration to normal eye conscious cynomolgus monkeys; type: functional, Cercopithecidae; summary of the method: as §1
[6] = biological target: T1, 5-hydroxytryptamine receptor 2A; assay: Serotonin 5-HT2A receptor-mediated intracellular calcium [Ca2+] mobilization in rat A7r5 cells; type: functional, cell-based; summary of the method: as §2

| Compound | Reduction (Monkey [1]) | Reduction (Monkey [2]) | Ki [3] | Efficacy [4] | Reduction (Monkey [5]) | EC50 [6] |
| --- | --- | --- | --- | --- | --- | --- |
| COc1cc([C@@H](OC)[C@@H](C)N)c(OC)cc1Br | 25.5% | 19% | 0.3 nM | 93% | 27.5% | 130 nM |
| COc1cc([C@H](O)[C@H](C)N)c(OC)cc1Br |  |  | 10 nM | 16% |  |  |
| COc1cc([C@H](OC)[C@H](C)N)c(OC)cc1Br |  |  | 6 nM | 31% |  | 1410 nM |
| CCC(N)Cc1cc(OC)c(Br)cc1OC (stereo not given) |  |  | 7.6 nM | 15% |  |  |
| COc1ccc(OC)c(C[C@@H](C)N)c1 |  |  | 9.2 nM | 34% |  | 740 nM |
| COc1cc(CC(C)N)c(OC)cc1Br (stereo not given) |  |  |  | 38% |  |  |
| COc1cc([C@@H](O)[C@H](C)N)c(OC)cc1Br |  |  | 1.1 nM | 22% |  | 840 nM |
| COc1cc(C[C@@H](C)N)c(OC)cc1I | 34.4% | 15.2% |  |  | 31% |  |
| COc1cc(C(O)CN)c(OC)cc1Br (stereo not given) |  |  | 2.1 nM | 8% |  |  |
| COc1cc(C(CN)OC)c(OC)cc1Br (stereo not given) |  |  | 2 nM | 63% |  | 120 nM |
| CC[C@H](N)[C@H](O)c1cc(OC)c(Br)cc1OC |  |  | 20.3 nM | 5% |  |  |
| COc1cc([C@@H](O)[C@@H](C)N)c(OC)cc1Br | 22.1% | 10.7% | 0.5 nM | 50% | 19% | 100 nM |
| COc1cc(C2CNCCO2)c(OC)cc1Br (stereo not given) |  |  | 20.6 nM | 4% |  |  |
| COc1cc([C@H](O)[C@@H](C)N)c(OC)cc1Br |  |  | 9.2 nM | 20% |  |  |
